According to ChEMBL document CHEMBL1122835, “Synthesis and pharmacology of the potent angiotensin-converting enzyme inhibitor N-[1(S)-(ethoxycarbonyl)-3-phenylpropyl]-(S)-alanyl-(S)-pyroglutamic acid” (J Med Chem, 1985):
One block for each molecule: values may come before it.

Assays:
[1] = target: T1, Angiotensin-converting enzyme (Rattus norvegicus) (UniProt P47820); test: Inhibitory activity was determined against Angiotensin I converting enzyme; assay type: functional
T1 sequence (whole entry): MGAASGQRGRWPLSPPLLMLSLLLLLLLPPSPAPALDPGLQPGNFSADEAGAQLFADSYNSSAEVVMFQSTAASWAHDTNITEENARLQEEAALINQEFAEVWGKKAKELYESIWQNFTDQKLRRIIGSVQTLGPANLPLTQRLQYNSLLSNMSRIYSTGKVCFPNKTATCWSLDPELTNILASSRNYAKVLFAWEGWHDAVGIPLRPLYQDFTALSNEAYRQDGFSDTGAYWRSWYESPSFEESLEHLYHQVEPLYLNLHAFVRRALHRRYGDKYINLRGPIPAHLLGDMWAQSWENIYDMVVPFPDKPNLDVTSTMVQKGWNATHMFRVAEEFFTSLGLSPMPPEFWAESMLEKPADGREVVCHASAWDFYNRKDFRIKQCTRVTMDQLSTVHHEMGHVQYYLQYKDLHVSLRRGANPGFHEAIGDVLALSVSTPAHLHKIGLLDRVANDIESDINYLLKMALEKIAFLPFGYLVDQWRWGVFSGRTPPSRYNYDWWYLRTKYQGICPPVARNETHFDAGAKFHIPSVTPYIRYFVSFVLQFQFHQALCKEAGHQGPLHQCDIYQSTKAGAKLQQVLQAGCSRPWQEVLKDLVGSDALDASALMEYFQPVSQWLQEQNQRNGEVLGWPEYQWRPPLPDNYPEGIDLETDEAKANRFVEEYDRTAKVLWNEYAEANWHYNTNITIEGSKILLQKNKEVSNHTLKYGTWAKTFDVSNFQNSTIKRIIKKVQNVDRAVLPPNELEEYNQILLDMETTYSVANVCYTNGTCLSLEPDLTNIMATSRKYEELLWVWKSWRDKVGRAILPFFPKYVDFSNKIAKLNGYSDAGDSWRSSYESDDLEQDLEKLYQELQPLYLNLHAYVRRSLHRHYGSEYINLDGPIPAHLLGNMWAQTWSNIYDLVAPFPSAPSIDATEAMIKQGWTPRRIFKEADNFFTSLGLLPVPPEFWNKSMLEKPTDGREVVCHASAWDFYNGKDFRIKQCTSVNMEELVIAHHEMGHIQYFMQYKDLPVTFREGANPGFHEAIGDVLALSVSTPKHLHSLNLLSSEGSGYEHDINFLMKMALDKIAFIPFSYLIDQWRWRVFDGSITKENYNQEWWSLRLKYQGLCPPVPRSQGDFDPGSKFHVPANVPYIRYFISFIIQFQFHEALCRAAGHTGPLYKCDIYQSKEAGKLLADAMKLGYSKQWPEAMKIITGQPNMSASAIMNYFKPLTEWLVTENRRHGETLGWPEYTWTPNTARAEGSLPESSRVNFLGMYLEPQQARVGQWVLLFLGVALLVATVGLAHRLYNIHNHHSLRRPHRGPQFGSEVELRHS

[2] = species: Rattus norvegicus; test: Dose required to reduce systolic blood pressure by 30 mmHg; assay type: functional; settings: Artery
Outline: (§1)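 Male SHR, 13 weeks old, given HCTZ 25 mg/kg po in 0.25% methylcellulose daily for 3 days. Drug given orally in water (5 mL/kg) 1 h after the third dose. Tail-cuff systolic pressure and pulse-count heart rate taken 1.5 h later after 20 min warming at 38 °C. ANOVA with Duncan's test; ED30 by linear regression.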

[3] = tested on: Rattus norvegicus; test: Hypotensive activity was determined in low-sodium treated rat, dose 3 mg/kg administered orally at 5 hr; assay type: functional; settings: route oral
Outline: (§2)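 Male CD rats, 11 weeks old, kept on a sodium-deficient diet for 3 weeks and fasted overnight, were dosed orally with aqueous solutions (5 mL/kg), water as control. Systolic pressure measured by tail cuff at the stated post-dose time. ANOVA with Duncan's test.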

[4] = species: Rattus norvegicus; test: Effective dose was determined to increase the vasoResponse in rat; assay type: functional
Outline: (§3)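 Anesthetized (pentobarbital/barbital ip) male Charles River CD rats, 380–500 g, kept at 37 °C. Femoral artery blood pressure recorded. Control depressor response to bradykinin 1 μg/kg iv, then cumulative iv drug in 0.9% saline (1 mL/kg), 0.0033–0.27 mg/kg. Bk challenge 5 min after each dose. ED50 = dose giving a 50% change from control, by linear regression; N = 8.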

[5] = tested on: Rattus norvegicus; test: Hypotensive activity was determined in low-sodium treated rat, dose 30 mg/kg administered orally at 2 hr; assay type: functional; settings: route oral; outline: as §2
[6] = tested on: Rattus norvegicus; test: Decrease in systolic blood pressure of Spontaneous Hypertensive Rats (SHR) pretreated with hydrochlorothiazide upon oral administration at 30 mm/kg; assay type: functional, Artery; outline: as §1
[7] = tested on: Rattus norvegicus; test: Percent decrease in angiotensin I pressor response was measured in rat, administered intravenously at dose 0.81 mg/kg; assay type: functional; settings: route intravenous
Outline: (§4)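 Anesthetized (pentobarbital Na 15 mg/kg + barbital 220 mg/kg ip), tracheotomized male Charles River CD rats, 380–500 g, femoral cannulas, heated board at 37 °C. Control pressor responses to angiotensin I 0.3 μg/kg then angiotensin II 0.1 μg/kg iv; drug iv in 0.9% saline (free base), AI and AII repeated at 5-min intervals, cumulative 0.01–0.81 mg/kg. Peak arterial pressure rise versus control.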

[8] = tested on: Rattus norvegicus; test: Change in heart rate was determined at a dose 3 mg/kg; assay type: functional; outline: as §1
[9] = tested on: Rattus norvegicus; test: Activity against the bradykinin Response in anesthetized normotensive rat, administered intravenously at dose 0.010 mg/kg; assay type: functional; settings: dose 0.01 mg/kg; route intravenous; outline: as §3
[10] = tested on: Rattus norvegicus; test: Effect on vasopressor response caused by angiotensin I (AI) in anesthetized normotensive rat, administered intravenously at dose 0.27 mg/kg; assay type: functional; settings: route intravenous
Outline: (§5)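 Male Charles River CD rats, 380–500 g, anesthetized with pentobarbital Na 15 mg/kg plus barbital 220 mg/kg ip, held at 37 °C. Femoral artery pressure recorded. AI 0.3 μg/kg and AII 0.1 μg/kg given iv as challenges. Cumulative iv drug in saline, 0.01–0.81 mg/kg, each dose followed by AI/AII challenges at 5-min intervals. ED50 = 50% change from control response, by linear regression.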

[11] = tested on: Rattus norvegicus; test: Hypotensive activity was determined in low-sodium treated rat, dose 30 mg/kg administered orally at 5 hr; assay type: functional; settings: route oral; outline: as §2
[12] = tested on: Rattus norvegicus; test: Percent decrease in angiotensin I pressor response was measured in rat, administered intravenously at dose 0.27 mg/kg; assay type: functional; settings: route intravenous; outline: as §4
[13] = tested on: Rattus norvegicus; test: Effect on vasopressor response caused by angiotensin I (AI) in anesthetized normotensive rat, administered intravenously at dose 0.81 mg/kg; assay type: functional; settings: route intravenous; outline: as §5
[14] = tested on: Rattus norvegicus; test: Decrease in systolic blood pressure of Spontaneous Hypertensive Rats (SHR) pretreated with hydrochlorothiazide upon oral administration at 10 mm/kg; assay type: functional, Artery; outline: as §1
[15] = tested on: Rattus norvegicus; test: Decrease in systolic blood pressure of Spontaneous Hypertensive Rats (SHR) pretreated with hydrochlorothiazide upon oral administration at 3 mm/kg; assay type: functional, Artery; outline: as §1
[16] = tested on: Rattus norvegicus; test: Effect on vasopressor response caused by angiotensin I (AI) in anesthetized normotensive rat, administered intravenously at dose 0.030 mg/kg; assay type: functional; settings: dose 0.03 mg/kg; route intravenous; outline: as §5
[17] = tested on: Rattus norvegicus; test: Activity against the bradykinin Response in anesthetized normotensive rat, administered intravenously at dose 0.030 mg/kg; assay type: functional; settings: dose 0.03 mg/kg; route intravenous; outline: as §3
[18] = tested on: Rattus norvegicus; test: Percent change was determined in bradykinin depressor response in anesthetized normotensive rat, administered intravenously at dose 0.030 mg/kg; assay type: functional; settings: dose 0.03 mg/kg; route intravenous
Outline: (§6)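 Male Charles River CD rats (380–500 g), pentobarbital Na 15 mg/kg plus barbital 220 mg/kg ip, tracheotomized, femoral artery/vein cannulated, kept at 37 °C. Control bradykinin 1 μg/kg iv depressor response, separate from angiotensin tests; drug iv in 0.9% saline (1 mL/kg, free base) 10 min later, Bk 5 min after each cumulative dose (0.0033–0.27 mg/kg). Maximum fall in arterial pressure versus control response; N = 8.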

[19] = tested on: Rattus norvegicus; test: Activity against the bradykinin Response in anesthetized normotensive rat, administered intravenously at dose 0.0033 mg/kg; assay type: functional; settings: route intravenous; outline: as §3
[20] = tested on: Rattus norvegicus; test: Change in heart rate was determined at a dose 10 mg/kg; assay type: functional; outline: as §1
[21] = tested on: Rattus norvegicus; test: Change in heart rate was determined at a dose 30 mg/kg; assay type: functional; outline: as §1
[22] = tested on: Rattus norvegicus; test: Effect on vasopressor response caused by angiotensin I (AI) in anesthetized normotensive rat, administered intravenously at dose 0.090 mg/kg; assay type: functional; settings: dose 0.09 mg/kg; route intravenous; outline: as §5
[23] = tested on: Rattus norvegicus; test: Hypotensive activity was determined in low-sodium treated rat, dose 10 mg/kg administered orally at 5 hr; assay type: functional; settings: route oral; outline: as §2
[24] = tested on: Rattus norvegicus; test: Activity against the bradykinin Response in anesthetized normotensive rat, administered intravenously at dose 0.090 mg/kg; assay type: functional; settings: dose 0.09 mg/kg; route intravenous; outline: as §3
[25] = tested on: Rattus norvegicus; test: Percent decrease in angiotensin I pressor response was measured in rat, administered intravenously at dose 0.090 mg/kg; assay type: functional; settings: dose 0.09 mg/kg; route intravenous; outline: as §4
[26] = tested on: Rattus norvegicus; test: Effective dose to produce AcE inhibition in rat, administered intravenously; assay type: functional; settings: iv; outline: as §5
[27] = tested on: Rattus norvegicus; test: Percent change was determined in bradykinin depressor response in anesthetized normotensive rat, administered intravenously at dose 0.0033 mg/kg; assay type: functional; settings: route intravenous; outline: as §3
[28] = tested on: Rattus norvegicus; test: Percent decrease in angiotensin I pressor response was measured in rat, administered intravenously at dose 0.010 mg/kg; assay type: functional; settings: dose 0.01 mg/kg; route intravenous; outline: as §4
[29] = tested on: Rattus norvegicus; test: Hypotensive activity was determined in low-sodium treated rat, dose 3 mg/kg administered orally at 2 hr; assay type: functional; settings: route oral; outline: as §2
[30] = tested on: Rattus norvegicus; test: Hypotensive activity was determined in low-sodium treated rat, dose 10 mg/kg administered orally at 2 hr; assay type: functional; settings: route oral; outline: as §2
[31] = tested on: Rattus norvegicus; test: Percent change was determined in bradykinin depressor response in anesthetized normotensive rat, administered intravenously at dose 0.010 mg/kg; assay type: functional; settings: dose 0.01 mg/kg; route intravenous; outline: as §6
[32] = Half life was determined; assay type: ADME; settings: rat
Outline: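 Rats anesthetized with pentobarbital/barbital received a single iv dose, 0.2 or 0.08 mg/kg. AI 0.3 μg/kg iv given at 5 min, then every 10 min for 210 min. Half-life = time for the AI pressor response to fall to 50% of its peak inhibition.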

[33] = tested on: Rattus norvegicus; test: Effect on vasopressor response caused by angiotensin I (AI) in anesthetized normotensive rat, administered intravenously at dose 0.010 mg/kg; assay type: functional; settings: dose 0.01 mg/kg; route intravenous; outline: as §5
[34] = tested on: Rattus norvegicus; test: Percent change was determined in bradykinin depressor response n anesthetized normotensive rat, administered intravenously at dose 0.090 mg/kg; assay type: functional; settings: dose 0.09 mg/kg; route intravenous; outline: as §6
[35] = tested on: Rattus norvegicus; test: Percent decrease in angiotensin I pressor response was measured in rat, administered intravenously at dose 0.030 mg/kg; assay type: functional; settings: dose 0.03 mg/kg; route intravenous; outline: as §4

- ED50 [1]: 4 mg/kg
SMILES: CCOC(=O)[C@H](CCc1ccccc1)N[C@H](C)C(=O)N1C(=O)CC[C@H]1C(=O)O

- half-life [32]: 2.5 h
SMILES: CCOC(=O)[C@H](CCc1ccccc1)N[C@@H](C)C(=O)N1CCC[C@H]1C(=O)O [ENALAPRIL]
- ED30 [2]: 1.5 mg/kg
- Activity [3]: 128 mmHg
- ED50 [4]: 0.0097 mg/kg
- Activity [5]: 134 mmHg
- Blood pressure [6]: 163 mmHg
- Decrease [7]: 84%
- Heart rate [8]: 378 beats min-1
- Response [9]: -45 mmHg
- Response [10]: 8 mmHg
- Activity [11]: 128 mmHg
- Decrease [12]: 81%
- Response [13]: 7 mmHg
- Blood pressure [14]: 169 mmHg
- Blood pressure [15]: 199 mmHg
- Response [16]: 27 mmHg
- Response [17]: -61 mmHg
- Change [18]: 110%
- Response [19]: -27 mmHg
- Heart rate [20]: 380 beats min-1
- Heart rate [21]: 386 beats min-1
- Response [22]: 17 mmHg
- Activity [23]: 123 mmHg
- Response [24]: -60 mmHg
- Decrease [25]: 60%
- ED50 [26]: 0.066 mg/kg
- Change [27]: -7%
- Decrease [28]: 14%
- Activity [29]: 148 mmHg
- Activity [30]: 138 mmHg
- Change [31]: 55%
- Response [33]: 37 mmHg
- Change [34]: 107%
- Decrease [35]: 37%
